{"data": "Published values pooled from the literature", "target": "Proto-oncogene tyrosine-protein kinase ROS (ROS1, Homo sapiens, UniProt P08922)", "note": "Protocols differ between the studies behind these lines."}
{"SMILES": "CC1=C(C#N)[C@@H](c2ccc3[nH]nc(C)c3c2)C(C#N)=C(c2ccc(Cl)cc2)N1", "observed": "cell-free assay", "technique": "competition with immobilised ligand", "tested at": "1 µM", "remaining binding": "100%"}
{"SMILES": "COc1cnc(Nc2cccc(S(N)(=O)=O)c2)nc1N1CCN(c2ccccc2)CC1", "observed": "binding", "technique": "competition with immobilised ligand", "tested at": "1 µM", "remaining binding": "99%"}
{"SMILES": "CN(C)c1ncc(F)c(-c2cnn3ncccc23)n1", "observed": "binding", "tested at": "1 µM", "remaining binding": "87%"}
{"SMILES": "O=C(c1ccc(Nc2ncc(Cl)c(-c3cc4ccccc4s3)n2)cc1)N1CCC(N2CCCC2)CC1", "observed": "binding", "technique": "competition with immobilised ligand", "tested at": "1 µM", "remaining binding": "31%"}
{"SMILES": "CN(C)c1nccc(-c2cnn3ncccc23)n1", "observed": "binding", "tested at": "1 µM", "remaining binding": "100%"}
{"SMILES": "N#CC1(c2ccccn2)CCN(Cc2cc(C(=O)N3CCCC3)c(=O)n3ccccc23)CC1", "observed": "cell-free assay", "technique": "competition with immobilised ligand", "tested at": "1 µM", "remaining binding": "97%"}
{"SMILES": "Cc1cnn2ncc(-c3ccnc(N(C)C)n3)c2c1", "observed": "binding", "tested at": "1 µM", "remaining binding": "100%"}
{"SMILES": "O=C(Nc1c[nH]nc1C(=O)NC1CCNCC1)c1cc(F)cc(F)c1", "observed": "binding", "technique": "competition with immobilised ligand", "tested at": "1 µM", "remaining binding": "100%"}
{"SMILES": "O=C(c1ccc(Nc2nccc(-c3cc4ccccc4s3)n2)cc1)N1CCC(N2CCCC2)CC1", "observed": "binding", "technique": "competition with immobilised ligand", "tested at": "1 µM", "remaining binding": "65%"}
{"SMILES": "CC(=O)C1=C(C)N(c2cccc(C(F)(F)F)c2)C(=O)N[C@@H]1c1ccc(C#N)nc1", "observed": "cell-free assay", "technique": "competition with immobilised ligand", "tested at": "1 µM", "remaining binding": "100%"}
{"SMILES": "FC(F)(F)Oc1cccc(-c2cnc3ccc(-c4ccncc4)nn23)c1", "observed": "binding", "technique": "competition with immobilised ligand", "tested at": "5 µM", "remaining binding": "81%"}
{"SMILES": "Cc1cnc(Nc2ccc(C(=O)N3CCC(N4CCCC4)CC3)cc2)nc1-c1cc2ccccc2s1", "observed": "binding", "technique": "competition with immobilised ligand", "tested at": "1 µM", "remaining binding": "31%"}
{"SMILES": "Nc1ncc2c(n1)-c1c([nH]c3ccc(C#CC4CC4)cc13)CCCC2", "observed": "binding", "technique": "competition with immobilised ligand", "tested at": "1 µM", "remaining binding": "99%"}
{"SMILES": "CO[C@@H](C)c1c(Nc2ccc([C@H](N(C)C(=O)C3CCS(=O)(=O)CC3)C(F)(F)F)cc2)cnc2cc(Cl)nn12", "observed": "cell-free assay", "technique": "competition with immobilised ligand", "tested at": "1 µM", "remaining binding": "77%"}
{"SMILES": "CN(CCCC(F)(F)F)c1nccc(-c2cnn3ncccc23)n1", "observed": "binding", "tested at": "1 µM", "remaining binding": "79%"}
{"SMILES": "O=C(Nc1cccnn1)N1CC(C/C=C/c2cncc(Oc3ccc(C(F)(F)F)cn3)n2)C1", "observed": "cell-free assay", "technique": "competition with immobilised ligand", "tested at": "1 µM", "remaining binding": "100%"}
{"SMILES": "CNC(=O)[C@@H]1CC[C@@H](n2c(-c3ccc4cnccc4c3)nc3ccc(C(=O)NCc4cccc(C(N)=O)c4)cc32)C1", "observed": "binding", "technique": "competition with immobilised ligand", "tested at": "1 µM", "remaining binding": "100%"}
{"SMILES": "COc1ncc2cc3ccccc3nc2c1C#N", "observed": "cell-free assay", "technique": "competition with immobilised ligand", "tested at": "5 µM", "remaining binding": "91%"}
{"SMILES": "C[C@@H]1CCN(c2nccc(-c3cnn4ncccc34)n2)C1", "observed": "binding", "tested at": "1 µM", "remaining binding": "99%"}
{"SMILES": "CC(C)(O)c1cncc(-c2nc3ccc(F)cc3n2C2CC2)c1", "observed": "cell-free assay", "technique": "competition with immobilised ligand", "tested at": "1 µM", "remaining binding": "100%"}
{"SMILES": "N[C@H]1CCN(c2nccc(-c3cnn4ncccc34)n2)C1", "observed": "binding", "tested at": "1 µM", "remaining binding": "85%"}
{"SMILES": "O=S(=O)(NC1CCC(c2cc(F)ccc2F)(S(=O)(=O)c2ccc(Cl)cc2)CC1)C(F)(F)F (stereo not shown)", "observed": "cell-free assay", "technique": "competition with immobilised ligand", "tested at": "1 µM", "remaining binding": "100%"}
